# Experimental data published in article PMC7935409 (Investigative radiology, 2020).
# Tested on: Male Wistar rats
# Assay: DEN model of hepatic fibrosis and inflammation, body weight and liver histology
# Assay type: in vivo, rat
# Details: for collagen proportional area (CPA), Sirius Red: weekly 100 mg/kg i.p.
# In short: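 Male Wistar rats (190–220 g at start) got weekly i.p. DEN 100 mg/kg in PBS for 4 weeks, or PBS only as controls, and were sampled 1 or 7 days after the last dose. Formalin-fixed, paraffin-embedded 5 μm liver sections were stained with H&E, Sirius Red, and fibrin antibody (1:25). A pathologist scored modified Ishak HAI; CPA was the % Sirius Red area. Values are mean ± standard error, compared by t-test.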
smiles,measurement,setting,value
"CCN(CC)N=O [DEN, diethylnitrosamine]",HAI score for inflammation (0 – 4),1 day post DEN,3.54 ± 0.14
same,"fibrin immunostaining, area stained",1 day post DEN,3.56 ± 1.35
same,fibrosis Ishak score (0 – 6),1 day post DEN,3.62 ± 0.31
same,"collagen proportional area (CPA), Sirius Red",1 day post DEN,3.14 ± 1.27%
same,HAI score for inflammation (0 – 4),7 days post DEN,1.61 ± 0.16
same,"fibrin immunostaining, area stained",7 days post DEN,1.02 ± 0.58
same,fibrosis Ishak score (0 – 6),7 days post DEN,3.82 ± 0.25
same,"collagen proportional area (CPA), Sirius Red",7 days post DEN,3.30 ± 0.65%
